Columns and labels:
[1] = tested on: J774.A1; experiment: Antiproliferative activity against mouse J774A1 cells after 72 hrs by MTT conversion assay; assay type: cell-based; settings: J774.A1, 72 h
Method in brief: (§1)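 Cells (3.4 × 10^4 per well) adhered 2 h at 37 °C, 5% CO2; medium replaced with fresh medium and 1:4 serial dilutions of test compound added, then incubated 72 h; 6-mercaptopurine serial dilutions in some experiments. Viability by MTT conversion, OD read at 620 nm; % dead cells = 100 − (OD treated/OD control) × 100.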

[2] = tested on: HEK293; experiment: Antiproliferative activity against HEK293 cells after 72 hrs by MTT conversion assay; assay type: cell-based, Homo sapiens; method in brief: as §1
[3] = tested on: WEHI-164; experiment: Antiproliferative activity against mouse WEHI164 cells after 72 hrs by MTT conversion assay; assay type: functional, cell-based; method in brief: as §1
[4] = Homo sapiens, HEK293, 72 h, read-out: IC50
[5] = Mus musculus, WEHI-164, 72 h, read-out: IC50

Structure (SMILES) | IC50 [1] [nM] | IC50 [2, 4] [nM] | IC50 [3, 5] [nM] | IC50 ([2]; hek293) | IC50 ([3]; wehi-164)
CC(=O)N[C@H]1[C@H](O[C@H]2CC[C@]3(C)[C@H]4CC=C5[C@@H]6CC(C)(C)CC[C@]6(C(=O)O[C@@H]6O[C@H](COC(C)=O)[C@@H](O)[C@H](O[C@@H]7OC[C@@H](O)[C@H](O)[C@H]7OC(=O)/C=C/c7ccccc7)[C@H]6O[C@@H]6OC[C@@H](O)[C@H](O[C@@H]7OC[C@](O)(CO)[C@H]7O)[C@H]6O)[C@H](O)C[C@@]5(C)[C@]4(C)CC[C@H]3C2(C)C)O[C@H](CO[C@@H]2OC[C@H](O)[C@H](O[C@@H]3OC[C@@H](O)[C@H](O)[C@H]3O)[C@H]2O)[C@@H](O[C@@H]2O[C@H](CO)[C@@H](O)[C@H](O)[C@H]2O)[C@@H]1O | 980 | 560 | 940 |  | 
CC(=O)N[C@H]1[C@H](O[C@H]2CC[C@]3(C)[C@H]4CC=C5[C@@H]6CC(C)(C)CC[C@]6(C(=O)O[C@@H]6O[C@H](COC(C)=O)[C@@H](O)[C@H](O[C@@H]7OC[C@@H](O)[C@H](O)[C@H]7O)[C@H]6O[C@@H]6OC[C@@H](O)[C@H](O[C@@H]7OC[C@](O)(CO)[C@H]7O)[C@H]6O)[C@H](O)C[C@@]5(C)[C@]4(C)CC[C@H]3C2(C)C)O[C@H](CO[C@@H]2OC[C@H](O)[C@H](O[C@@H]3OC[C@@H](O)[C@H](O)[C@H]3O)[C@H]2O)[C@@H](O[C@@H]2O[C@H](CO)[C@@H](O)[C@H](O)[C@H]2O)[C@@H]1O | 2900 |  |  | Not Traceable | Not Traceable
C=C[C@@](C)(O)CC/C=C(\C)C(=O)O[C@@H]1[C@@H](OC(=O)/C=C/c2ccccc2)[C@H](O[C@H]2[C@H](O)[C@@H](COC(C)=O)O[C@@H](OC(=O)[C@]34C[C@H](O)C(C)(C)C[C@H]3C3=CC[C@@H]5[C@@]6(C)CC[C@H](O[C@@H]7O[C@H](CO[C@@H]8OC[C@H](O)[C@H](O[C@@H]9OC[C@H](O)[C@H](O)[C@H]9O)[C@H]8O)[C@@H](O[C@@H]8O[C@H](CO)[C@@H](O)[C@H](O)[C@H]8O)[C@H](O)[C@H]7NC(C)=O)C(C)(C)[C@@H]6CC[C@@]5(C)[C@]3(C)C[C@H]4O)[C@@H]2O[C@@H]2OC[C@@H](O)[C@H](O[C@@H]3OC[C@](O)(CO)[C@H]3O)[C@H]2O)OC[C@H]1O | 3000 | 2800 | 2700 |  | 
CC(=O)N[C@H]1[C@H](O[C@H]2CC[C@]3(C)[C@H]4CC=C5[C@@H]6CC(C)(C)CC[C@]6(C(=O)O[C@@H]6O[C@H](COC(C)=O)[C@@H](O)[C@H](O[C@@H]7OC[C@@H](O)[C@H](O)[C@H]7O)[C@H]6O[C@@H]6OC[C@@H](O)[C@H](O[C@@H]7OC[C@](O)(CO)[C@H]7O)[C@H]6O)[C@H](O)C[C@@]5(C)[C@]4(C)CC[C@H]3C2(C)C)O[C@H](CO[C@@H]2OC[C@H](O)[C@H](O[C@@H]3OC[C@H](O)[C@H](O)[C@H]3O)[C@H]2O)[C@@H](O[C@@H]2O[C@H](CO)[C@@H](O)[C@H](O)[C@H]2O)[C@@H]1O | 3100 |  |  | Not Traceable | Not Traceable
C=C[C@](C)(O)CC/C=C(\C)C(=O)O[C@@H]1[C@@H](O)[C@H](O[C@H]2[C@H](O)[C@@H](COC(C)=O)O[C@@H](OC(=O)[C@]34CCC(C)(C)C[C@H]3C3=CC[C@@H]5[C@@]6(C)CC[C@H](O[C@@H]7O[C@H](CO[C@@H]8OC[C@H](O)[C@H](O[C@@H]9OC[C@@H](O)[C@H](O)[C@H]9O)[C@H]8O)[C@@H](O[C@@H]8O[C@H](CO)[C@@H](O)[C@H](O)[C@H]8O)[C@H](O)[C@H]7NC(C)=O)C(C)(C)[C@@H]6CC[C@@]5(C)[C@]3(C)C[C@H]4O)[C@@H]2O[C@@H]2OC[C@@H](O)[C@H](O[C@@H]3OC[C@](O)(CO)[C@H]3O)[C@H]2O)OC[C@H]1O | 520 | 270 | 490 |  | 
C=C[C@](C)(O)CC/C=C(\C)C(=O)O[C@@H]1[C@@H](O)[C@H](O[C@H]2[C@H](O)[C@@H](COC(C)=O)O[C@@H](OC(=O)[C@]34C[C@H](O)C(C)(C)C[C@H]3C3=CC[C@@H]5[C@@]6(C)CC[C@H](O[C@@H]7O[C@H](CO[C@@H]8OC[C@H](O)[C@H](O[C@@H]9OC[C@@H](O)[C@H](O)[C@H]9O)[C@H]8O)[C@@H](O[C@@H]8O[C@H](CO)[C@@H](O)[C@H](O)[C@H]8O)[C@H](O)[C@H]7NC(C)=O)C(C)(C)[C@@H]6CC[C@@]5(C)[C@]3(C)C[C@H]4O)[C@@H]2O[C@@H]2OC[C@@H](O)[C@H](O[C@@H]3OC[C@](O)(CO)[C@H]3O)[C@H]2O)OC[C@H]1O | 31 | 250 | 100 |  | 
C=C[C@@](C)(O)CC/C=C(\C)C(=O)O[C@@H]1[C@@H](OC(=O)/C=C/c2ccccc2)[C@H](O[C@H]2[C@H](O)[C@@H](COC(C)=O)O[C@@H](OC(=O)[C@]34CCC(C)(C)C[C@H]3C3=CC[C@@H]5[C@@]6(C)CC[C@H](O[C@@H]7O[C@H](CO[C@@H]8OC[C@H](O)[C@H](O[C@@H]9OC[C@@H](O)[C@H](O)[C@H]9O)[C@H]8O)[C@@H](O[C@@H]8O[C@H](CO)[C@@H](O)[C@H](O)[C@H]8O)[C@H](O)[C@H]7NC(C)=O)C(C)(C)[C@@H]6CC[C@@]5(C)[C@]3(C)C[C@H]4O)[C@@H]2O[C@@H]2OC[C@@H](O)[C@H](O[C@@H]3OC[C@](O)(CO)[C@H]3O)[C@H]2O)OC[C@H]1O | 840 | 360 | 380 |  | 
CC(=O)N[C@H]1[C@H](O[C@H]2CC[C@]3(C)[C@H]4CC=C5[C@@H]6CC(C)(C)CC[C@]6(C(=O)O[C@@H]6O[C@H](CO)[C@@H](O)[C@H](O[C@@H]7OC[C@@H](O)[C@H](O)[C@H]7O)[C@H]6O[C@@H]6OC[C@@H](O)[C@H](O[C@@H]7OC[C@](O)(CO)[C@H]7O)[C@H]6O)[C@H](O)C[C@@]5(C)[C@]4(C)CC[C@H]3C2(C)C)O[C@H](CO[C@@H]2OC[C@H](O)[C@H](O[C@@H]3OC[C@@H](O)[C@H](O)[C@H]3O)[C@H]2O)[C@@H](O[C@@H]2O[C@H](CO)[C@@H](O)[C@H](O)[C@H]2O)[C@@H]1O | 1200 |  |  | Not Traceable | Not Traceable
CC(=O)N[C@H]1[C@H](O[C@H]2CC[C@]3(C)[C@H]4CC=C5[C@@H]6CC(C)(C)[C@@H](O)C[C@]6(C(=O)O[C@@H]6O[C@H](COC(C)=O)[C@@H](O)[C@H](O[C@@H]7OC[C@@H](O)[C@H](O)[C@H]7O)[C@H]6O[C@@H]6OC[C@@H](O)[C@H](O[C@@H]7OC[C@](O)(CO)[C@H]7O)[C@H]6O)[C@H](O)C[C@@]5(C)[C@]4(C)CC[C@H]3C2(C)C)O[C@H](CO[C@@H]2OC[C@H](O)[C@H](O[C@@H]3OC[C@@H](O)[C@H](O)[C@H]3O)[C@H]2O)[C@@H](O[C@@H]2O[C@H](CO)[C@@H](O)[C@H](O)[C@H]2O)[C@@H]1O | 2200 | 3900 | 2000 |  | 
